Published values collected from several papers.
Lines come from different studies, so protocols differ.
Cell line: MOLM-13
Effect on: cell growth or viability

Compound	technique	concentration	time	measurement	value
c1cc(N2CCC(N3CCOCC3)CC2)ccc1Nc1ccc2ncc(OCC3CCNCC3)nc2c1	XTT		7 days	EC50	> 30000 nM
Cc1n[nH]c2ccc3nc(-c4ccc(C(=O)NCCN(C)C)cc4)c4c(c3c12)CCCCC4			72 h	GI50	187 nM
COc1ccc2/c(=N/c3ccccc3NC(=O)N3CCOCC3)cc(-c3ccc4c(c3)OCCO4)oc2c1	CCK-8	1 µM		inhibition	3.11%
CONC(=O)c1cccc2c1cc(C)n2-c1nc2c(c(NCc3ccccc3)n1)CCCN2			72 h	IC50	1400 nM
NCC(=O)Nc1ccccc1/N=c1\cc(-c2ccc3c(c2)OCO3)oc2ccccc12	CCK-8	1 µM		inhibition	1.52%
Nc1cccc(-c2ccc3ncc(OCC4CCNCC4)nc3c2)c1	XTT		7 days	EC50	28300 nM
Cc1n[nH]c2ccc3nc(-c4ccc(C(=O)NCCN(C)C)cc4)c4c(c3c12)CCCC4			72 h	GI50	54 nM
c1ccc(COc2ccc(Nc3ccc4ncc(OCC5CCNCC5)nc4c3)cc2)cc1	XTT		7 days	EC50	840 nM
Cc1n[nH]c2ccc3nc(-c4ccc(C(=O)NCCN(C)C)cc4F)c4c(c3c12)CCCCC4			72 h	GI50	150 nM
CCNc1nc2ccc(-c3c/c(=N\c4ccccc4NC(=O)CCN)c4ccccc4o3)cc2o1	CCK-8	1 µM		inhibition	12.2%
CN(C)CCNC(=O)c1ccc(-c2nc3ccc4[nH]ncc4c3c3c2CCCCC3)cc1			72 h	GI50	84 nM
CS(=O)(=O)NCCC(=O)Nc1ccccc1/N=c1\cc(-c2ccc3nc(N)oc3c2)oc2ccccc12	CCK-8	1 µM		inhibition	8.5%
Cc1n[nH]c2ccc3nc(-c4ccc(C(=O)NCCN(C)C)cc4F)c4c(c3c12)CCCC4			72 h	GI50	47 nM
CC(C)(C)[C@H](N)C(=O)Nc1ccccc1/N=c1\cc(-c2ccc3c(c2)OCCO3)oc2cc(F)ccc12	CCK-8	1 µM		inhibition	6.65%
Fc1ccc(Oc2ccc(Nc3ccc4ncc(OCC5CCNCC5)nc4c3)cc2)cc1	XTT		7 days	EC50	1600 nM
